Laboratory results from ChEMBL document CHEMBL4130408, “Photoactivation provides a mechanistic explanation for pan-assay interference behaviour of 2-aminopyrroles in lipoxygenase inhibition” (Eur J Med Chem, 2017).

Target: T1, Polyunsaturated fatty acid lipoxygenase ALOX15 (Homo sapiens) (UniProt P16050)
T1 sequence (whole entry): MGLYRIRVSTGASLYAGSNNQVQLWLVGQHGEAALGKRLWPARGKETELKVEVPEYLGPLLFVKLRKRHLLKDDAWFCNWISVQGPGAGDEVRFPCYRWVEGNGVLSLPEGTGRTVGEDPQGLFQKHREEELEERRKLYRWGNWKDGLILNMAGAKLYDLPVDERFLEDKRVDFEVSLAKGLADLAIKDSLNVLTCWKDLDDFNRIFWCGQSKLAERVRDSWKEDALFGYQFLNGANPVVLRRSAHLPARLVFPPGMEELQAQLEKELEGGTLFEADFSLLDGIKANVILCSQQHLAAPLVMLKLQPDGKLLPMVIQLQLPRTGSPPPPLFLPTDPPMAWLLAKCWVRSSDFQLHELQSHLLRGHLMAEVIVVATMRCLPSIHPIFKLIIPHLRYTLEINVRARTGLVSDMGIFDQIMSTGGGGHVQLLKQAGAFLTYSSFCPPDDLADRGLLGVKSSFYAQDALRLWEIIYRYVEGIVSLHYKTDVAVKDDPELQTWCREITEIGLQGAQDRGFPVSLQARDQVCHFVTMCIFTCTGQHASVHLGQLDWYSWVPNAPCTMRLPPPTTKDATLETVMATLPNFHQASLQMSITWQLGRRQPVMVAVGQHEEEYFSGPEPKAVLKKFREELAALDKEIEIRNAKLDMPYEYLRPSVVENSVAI
Assay: Inhibition of recombinant human 15-LOX-1 expressed in Escherichia coli BL21(DE3) assessed as residual activity at 50 uM using linoleic acid as substrate preincubated for 10 mins followed by substrate addition
Outline: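 h-15-LOX-1 (1:100 enzyme stock, 1:400 final) preincubated 10 min at room temperature with inhibitor in 25 mM HEPES pH 7.4, then linoleic acid added to 25 µM final (inhibitor 50 µM final). 13(S)-HpODE formation read as A234 over time, rate taken from linear part within first 16 min; no-inhibitor = 100%, no-enzyme = 0%. Triplicate.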

Point of comparison: `Nc1[nH]c(C(=O)c2ccccc2)c(-c2cccc3ccccc23)c1C(=O)c1cccs1`, Activity 73.7%. Against it:
- NC(=O)c1c(N)[nH]c(C(=O)c2ccccc2)c1-c1ccc(Br)cc1 — higher, 99.3%
- Nc1[nH]c2ccccc2c1C(=O)NC1CC1 — higher, 126%
- COc1ccc(C(=O)c2[nH]c(N)c(C(=O)NCCc3c[nH]c4ccccc34)c2-c2ccc(OC)c(OC)c2)cc1 — lower, 70.3%
- Nc1[nH]c(C(=O)c2ccc(Br)cc2)c(-c2ccccc2)c1C(=O)NCCc1c[nH]c2ccccc12 — lower, 69%
- Nc1[nH]c(C(=O)c2ccccc2)c(-c2ccc(Cl)cc2)c1C(=O)c1c[nH]c2cc(F)ccc12 — higher, 86.5 to 87.5%
- NC(=O)c1c(N)[nH]c(C(=O)c2ccccc2)c1-c1ccccc1 — higher, 116%
- Nc1[nH]c(C(=O)c2ccccc2)c(-c2ccccn2)c1C(=O)c1c[nH]c2cc(F)ccc12 — higher, 98.5%
- Cc1ccc(S(=O)(=O)n2c(-c3ccccc3)cc(C(=O)NC3CC3)c2N)cc1 — higher, 92.2%
- Cc1ccc(-c2c(C(=O)c3ccccc3)[nH]c(N)c2C(=O)NCCc2c[nH]c3ccccc23)cc1 — lower, 33.3%
- Nc1[nH]c(C(=O)c2ccccc2)c(-c2ccc(Cl)cc2)c1C(=O)NCCc1c[nH]c2ccccc12 — higher, 84.7%
- COc1cc(-c2c(C(=O)c3ccccc3)[nH]c(N)c2C(=O)NCCc2c[nH]c3ccccc23)ccc1F — lower, 37.1%
- Nc1[nH]c(C(=O)c2ccccc2)c(-c2ccc3c(c2)OCO3)c1C(=O)NCCc1c[nH]c2ccccc12 — lower, 62.7%
- Cc1ccc(-c2c(C(=O)c3ccccc3)[nH]c(N)c2C(=O)NCc2ccc(Cl)cc2)cc1 — higher, 94.4%
- COc1ccc(C(=O)c2[nH]c(N)c(C(=O)NCCc3c[nH]c4ccccc34)c2-c2ccccc2C(F)(F)F)cc1 — higher, 97.2%
- COCCNC(=O)c1c(N)[nH]c(C(=O)c2ccc(Br)cc2)c1-c1ccc(Br)cc1 — higher, 103%
- COc1ccccc1CCNC(=O)c1c(N)[nH]c(C(=O)c2ccccc2)c1-c1ccc(Cl)cc1Cl — higher, 91.7%
- COc1ccc(C(=O)c2[nH]c(N)c(C(=O)c3c[nH]c4ccccc34)c2-c2ccc(OC)cc2)cc1 — higher, 89.4%
- Cc1ccc([C@H](C)NC(=O)c2c(N)[nH]c(C(=O)c3ccccc3)c2-c2cc(Cl)cc(Cl)c2)cc1 — higher, 77.3%
- Nc1[nH]c(C(=O)c2ccccc2)c(-c2cccc3ccccc23)c1C(=O)NCc1ccccc1 — higher, 92.5%
- Nc1[nH]c(C(=O)c2ccccc2)c(-c2ccc3ccccc3c2)c1C(=O)NCCc1ccc(Cl)cc1 — higher, 80.6%
- NC(=O)c1c(N)[nH]c(C(=O)c2ccccc2)c1-c1ccncc1 — higher, 98.9%
- Nc1[nH]c(C(=O)c2ccccc2)c(-c2ccc(F)cc2)c1C(=O)Cc1ccccc1 — higher, 75.1%
- Nc1[nH]c(C(=O)c2ccc(Cl)cc2)c(-c2ccc(Br)cc2)c1C(=O)NCc1ccc(Cl)cc1Cl — higher, 105%
- Nc1[nH]c(C(=O)c2ccccc2)c(-c2ccccc2Br)c1C(=O)NC1CCCCC1 — higher, 86.7%
- Nc1[nH]c(C(=O)c2ccccc2)c(-c2c(F)cccc2Cl)c1C(=O)NCCc1c[nH]c2ccccc12 — higher, 92.7%
- Nc1[nH]c(C(=O)c2ccccc2)c(-c2ccc(Cl)cc2)c1C(=O)c1ccc(Cl)cc1 — higher, 100%
- Nc1[nH]c(C(=O)c2ccccc2)c(-c2ccc3ccccc3c2)c1C(=O)NCc1cccc2ccccc12 — higher, 98.6%
- N#Cc1c(N)[nH]c(C(=O)c2ccccc2)c1-c1ccc(Br)cc1 — lower, 63.4%
- Nc1[nH]c(C(=O)c2ccccc2)c(-c2ccc(Br)cc2)c1C(=O)NC1CCCCC1 — higher, 87.5%
- Nc1[nH]c(C(=O)c2ccccc2)c(-c2ccc(Br)cc2)c1C(=O)NCCc1c[nH]c2ccccc12 — lower, 73.5%
- COc1cc(-c2c(C(=O)c3ccccc3)[nH]c(N)c2C(N)=O)ccc1O — higher, 98.8%
- CC(C)(C)C(=O)c1c(N)[nH]c(C(=O)c2ccccc2)c1-c1ccccc1Br — higher, 82.9%
- NC(=O)c1c(N)[nH]c(C(=O)c2ccccc2)c1-c1ccccc1Cl — higher, 114%
- Nc1[nH]c(C(=O)c2ccccc2)c(-c2ccc(Br)cc2)c1C(=O)c1ccc(Br)cc1 — lower, 62.2%
- Nc1[nH]c(C(=O)c2ccccc2)c(-c2ccncc2)c1C(=O)NCCc1c[nH]c2ccccc12 — higher, 106%
- Nc1[nH]c(C(=O)c2ccc(Cl)cc2)c(-c2ccc(Br)cc2)c1C(=O)NCCc1c[nH]c2ccccc12 — lower, 53.3%
- CCCCCCCCCCCCCCNC(=O)c1c(N)[nH]c(C(=O)c2ccc(Br)cc2)c1-c1ccc(Br)cc1 — higher, 99.2%
- Nc1[nH]c(C(=O)c2ccccc2)c(-c2ccc(Cl)cc2)c1C(=O)c1c[nH]c2ccccc12 — higher, 73.9%
- Nc1[nH]c(C(=O)c2ccccc2)c(-c2ccccc2Cl)c1C(=O)c1ccccc1 — lower, 70.9%
- Nc1[nH]c(C(=O)c2ccccc2)c(-c2ccc3ccccc3c2)c1C(=O)NC1CC1 — higher, 83.5%
- Nc1[nH]c(C(=O)c2ccc(Br)cc2)c(-c2ccc(Cl)c(Cl)c2)c1C(=O)NCCc1c[nH]c2ccccc12 — lower, 50%
- CC(C)(C)C(=O)c1c(N)[nH]c(C(=O)c2ccccc2)c1-c1ccc(Br)cc1 — higher, 87.2%
- Nc1[nH]c(C(=O)c2ccc(Br)cc2)c(-c2ccccn2)c1C(=O)NCCc1c[nH]c2ccccc12 — lower, 42%
- Nc1[nH]c(C(=O)c2ccccc2)c(-c2ccncc2)c1C(=O)NC1CC1 — higher, 91%
- CN(C)c1ccc(-c2c(C(=O)c3ccccc3)[nH]c(N)c2C(N)=O)cc1 — higher, 103%
- COc1ccc(CCNC(=O)c2c(N)[nH]c(C(=O)c3ccccc3)c2-c2ccc(N(C)C)cc2)cc1 — lower, 66.4%
- Nc1[nH]c(C(=O)c2ccc(Br)cc2)c(-c2ccc(Br)cc2)c1C(=O)NCCc1c[nH]c2ccccc12 — lower, 30.6%
- Nc1[nH]c(C(=O)c2ccccc2)c(-c2ccccn2)c1C(=O)c1c[nH]c2ccccc12 — higher, 104%
- Nc1[nH]c(C(=O)c2ccccc2)c(-c2cc(F)ccc2Br)c1C(=O)NCCc1c[nH]c2ccccc12 — lower, -29.7%
- Nc1[nH]c(C(=O)c2ccccc2)c(-c2ccc(Br)cc2)c1C(=O)N1CCN(CCO)CC1 — higher, 100%
- COc1ccc(-c2c(C(=O)c3ccccc3)[nH]c(N)c2C(N)=O)cc1OC — higher, 117%
- Nc1[nH]c(C(=O)c2ccc(Br)cc2)c(-c2cccc3ccccc23)c1C(=O)NCCc1c[nH]c2ccccc12 — lower, 46.7%
- Nc1[nH]c(C(=O)c2ccccc2)c(-c2ccccc2Cl)c1C(=O)NCCc1c[nH]c2ccccc12 — higher, 98.2%
- Nc1[nH]c(C(=O)c2ccccc2)c(-c2ccc(Cl)cc2)c1C(=O)O — higher, 87.9%
- COc1ccc(C(=O)c2[nH]c(N)c(C(N)=O)c2-c2ccc(O)c(OC)c2)cc1 — lower, 67.1%
- Nc1[nH]c(C(=O)c2ccccc2)c(-c2cccnc2)c1C(=O)NCCc1c[nH]c2ccccc12 — higher, 82.5%
- COc1cc(-c2c(C(=O)c3ccccc3)[nH]c(N)c2C(N)=O)ccc1F — higher, 110%
- NC(=O)c1c(N)[nH]c(C(=O)c2ccccc2)c1-c1ccccc1C(F)(F)F — higher, 93.6%
- CCCCCCNC(=O)c1c(N)[nH]c(C(=O)c2ccccc2)c1-c1ccc(O)cc1 — higher, 90.8%
- CN(C)CCCNC(=O)c1c(N)[nH]c(C(=O)c2ccc(Br)cc2)c1-c1ccc(Br)cc1 — higher, 114%
- Cc1[nH]c2ccccc2c1C(=O)c1c(N)[nH]c(C(=O)c2ccccc2)c1-c1ccc(Cl)cc1 — higher, 79.7%
- NC(=O)c1c(N)[nH]c(C(=O)c2ccccc2)c1-c1ccccc1Br — higher, 87.4%
- Nc1[nH]c(C(=O)c2ccccc2)c(-c2ccc(F)cc2)c1C(=O)NCCc1c[nH]c2ccccc12 — lower, 59.6%
- Nc1[nH]c(C(=O)c2ccccc2)c(-c2cccc(C(F)(F)F)c2)c1C(=O)NCCc1c[nH]c2ccccc12 — lower, 52.6%
